From publication PMC12138108 (Acta Pharmaceutica Sinica. B, 2025)

How the values were obtained:
HBV core protein (HBC) = HBV core protein (HBC) (Hepatitis B virus genotype D subtype ayw, UniProt P03146); experiment: HBC degradation in HepAD38 cells by Western blot; format: cell-based; conditions: for HBC degradation activity (Western blot): tet-, maximum non-toxic concentration, 72 h
[1] = test system: HBV DNA replication in HepAD38 cells; experiment: In vitro anti-HBV assay in HepAD38 cells; format: cell-based, Hepatitis B virus (HBV); conditions: reduction of HBV DNA by 50% in HepAD38 cells, qPCR, 4 days incubation (Table 2)
Procedure, shortened: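 HepAD38 cells were plated overnight, then exposed to serially diluted test compound without tetracycline for 4 days. Cytoplasmic HBV core DNA was extracted and quantified by real-time PCR. EC50 is relative to mock-treated controls, calculated by the Reed & Muench method.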

[2] = Cytotoxicity on HepAD38 cells by cytopathic effect; format: cell-based, Human; conditions: human, HepAD38 cells, CC50, reduction of viability of HepAD38 cells by 50%, CPE method (Table 2)
Procedure, shortened: (§1)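 HepAD38 cells (tetracycline-inducible HBV) were maintained in DMEM with 10% FBS, 1 µg/mL tetracycline and 400 µg/mL G-418. Cells were plated overnight, then given serial dilutions of test compound without tetracycline. Cytotoxicity was read by the cytopathic effect method. CC50 is the concentration cutting viability by 50%, calculated by the Reed & Muench method.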

HepAD38 cells = experiment: Cytotoxicity on HepAD38 cells by cytopathic effect; format: cell-based, Human
Procedure, shortened: as §1

[3] = test system: 11 CpAMs-resistant mutant HBC (P25A, P25G, D29L, D29W, T33N, I105F, I105W, I105Y, T109A, V124W, V124F); experiment: Degradation of CpAMs-resistant mutant HBC in transfected HepG2 cells; format: cell-based, Hepatitis B virus (HBV); conditions: 18 h, HyT-S7 6, NVR 3-778 3, 3TC 1 μmol/L
Procedure, shortened: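 HepG2 cells at about 80% confluence were transfected with 0.25 µg plasmid. The pCMV-HBC-derived plasmids carried P25A, P25G, D29A/D29L, D29W, T33N, I105F, I105W, I105Y or T109A; pHBV1.3-derived plasmids carried V124F/V124W. At 6 h post-transfection, medium was replaced with fresh medium or test compound (6 µmol/L) or comparators (1–3 µmol/L) for 18 h. Intracellular core protein was detected by Western blot against a GAPDH/β-actin loading control, with chemiluminescence read-out.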

[4] = Hepatitis B virus, HePAD38, 96 h

Compound	HBC degradation activity (Western blot) (HBV core protein (HBC))	EC50 [1, 4] [µM]	CC50 [2] [µM]	other results
CC(C)Cc1ccc([C@H](C)C(=O)NCCOCC(=O)NC2CCN(S(=O)(=O)c3cc(C(=O)Nc4cc(F)c(F)c(F)c4)ccc3F)CC2)cc1 [HyT-S13, (S)-4-Fluoro-3-((4-(2-(2-(2-(4-isobutylphenyl)propanamido)ethoxy)acetamido)piperidin-1-yl)sulfonyl)-N-(3,4,5-trifluorophenyl)benzamide]	still retains some degradation activity	0.59	11.6	
NCCOCC(=O)NC1CCN(S(=O)(=O)c2cc(C(=O)Nc3cc(F)c(F)c(F)c3)ccc2F)CC1 [SP-O-7, 3-((4-(2-(2-Aminoethoxy)acetamido)piperidin-1-yl)sulfonyl)-4-fluoro-N-(3,4,5-trifluorophenyl)benzamide]				HBC degradation (Western blot) (HBV core protein (HBC); 20 μmol/L, 24 h): unable to induce degradation of HBC
CC(C)(C)OC(=O)/N=C(\NCCC[C@H](NC(=O)OC(C)(C)C)C(=O)NCCOCC(=O)NC1CCN(S(=O)(=O)c2cc(C(=O)Nc3cc(F)c(F)c(F)c3)ccc2F)CC1)NC(=O)OC(C)(C)C [HyT-S15, 2-Methylpropan-2-yl {[(6E,11S)-18-({1-[(2-fluoro-5-{[(3,4,5-trifluorophenyl)amino]carbonyl}phenyl)dioxo-λ6-sulfanyl]hexahydropyridin-4-yl}amino)-2,2-dimethyl-11-({[(2-methylprop-2-yl)oxy]carbonyl}amino)-4,12,18-trioxo-3,16-dioxa-5,7,13-triazaoctadecan-6-ylidene]amino}methanoate]	still retains some degradation activity	0.45	60	maximum non-toxic concentration by CPE method (HepAD38 cells; HepAD38 cells, concentration used in the degradation test): 20 µmol/L
O=C(COCCNC(=O)C(c1ccccc1)c1ccccc1)NC1CCN(S(=O)(=O)c2cc(C(=O)Nc3cc(F)c(F)c(F)c3)ccc2F)CC1 [HyT-S10, 3-((4-(2-(2-(2,2-Diphenylacetamido)ethoxy)acetamido)piperidin-1-yl)sulfonyl)-4-fluoro-N-(3,4,5-trifluorophenyl)benzamide]	still retains some degradation activity	0.26	20	
CC(C)[C@@H]1CC[C@@H](C)C[C@H]1OCC(=O)NCCOCC(=O)NC1CCN(S(=O)(=O)c2cc(C(=O)Nc3cc(F)c(F)c(F)c3)ccc2F)CC1 [HyT-S14, 4-Fluoro-3-((4-(2-(2-(2-(((1R,2S,5R)-2-isopropyl-5-methylcyclohexyl)oxy)acetamido)ethoxy)acetamido)piperidin-1-yl)sulfonyl)-N-(3,4,5-trifluorophenyl)benzamide]	still retains some degradation activity	0.29	11.6	
N^1-(Bicyclo[2.2.1]hept-2-en-1-ylmethyl)-N^6-(1-((2-fluoro-5-((3,4,5-trifluorophenyl)carbamoyl)phenyl)sulfonyl)piperidin-4-yl)adipamide [HyT-S12]				EC50 [1]: 0.22 µM; CC50 (HepAD38 cells; reduction of viability of HepAD38 cells by 50%, CPE method (Table 2)): 28.8 µM
O=C(CC1c2ccccc2-c2ccccc21)NCCOCC(=O)NC1CCN(S(=O)(=O)c2cc(C(=O)Nc3cc(F)c(F)c(F)c3)ccc2F)CC1 [HyT-S11, 3-((4-(2-(2-(2-(9H-Fluoren-9-yl)acetamido)ethoxy)acetamido)piperidin-1-yl)sulfonyl)-4-fluoro-N-(3,4,5-trifluorophenyl)benzamide]	still retains some degradation activity	0.21	34.6	
Nc1ccn([C@@H]2CS[C@H](CO)O2)c(=O)n1 [3TC, lamivudine]				degradation of 11 mutant types of HBC [3]: neither NVR 3-778 nor 3TC showed any degradation effect
